Experimental data from ChEMBL document CHEMBL1145556, “Development of potent and selective phosphinic peptide inhibitors of angiotensin-converting enzyme 2” (J Med Chem, 2008).

Tests used:
[1] = molecular target: Angiotensin-converting enzyme 2 (Homo sapiens, UniProt Q9BYF1); experiment: Inhibition of ACE2
Outline: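 Recombinant ACE2 (0.3 nM final) preincubated with inhibitor for 45 min, then Mca-APK(Dnp) substrate (35 µM final) added. Run at 25 °C in 50 mM Hepes pH 6.8, 1 M NaCl, 10 µM ZnCl2. Fluorescence rise followed continuously (ex 320, em 405 nm) at under 10% substrate use. Triplicates at five inhibitor concentrations giving 20–80% inhibition; Ki by the Horovitz–Levitzki method.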

[2] = molecular target: T1, Carboxypeptidase A1 (Bos taurus, UniProt P00730); experiment: Inhibition of bovine carboxypeptidase A
T1 sequence (P00730 whole entry): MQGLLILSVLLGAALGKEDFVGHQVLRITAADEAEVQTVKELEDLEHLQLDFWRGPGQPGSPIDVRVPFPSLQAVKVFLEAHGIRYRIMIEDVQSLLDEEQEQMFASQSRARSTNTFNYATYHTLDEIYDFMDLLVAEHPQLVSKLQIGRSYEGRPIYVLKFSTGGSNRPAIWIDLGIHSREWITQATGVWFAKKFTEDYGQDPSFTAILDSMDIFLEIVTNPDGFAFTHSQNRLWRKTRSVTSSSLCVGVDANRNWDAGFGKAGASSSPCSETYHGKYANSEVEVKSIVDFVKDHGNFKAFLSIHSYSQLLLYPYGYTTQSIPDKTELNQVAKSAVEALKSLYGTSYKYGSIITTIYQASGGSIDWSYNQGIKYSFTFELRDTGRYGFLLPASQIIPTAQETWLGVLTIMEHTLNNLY
Outline: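 Bovine pancreatic carboxypeptidase A (0.5 nM) mixed with inhibitor in 50 mM Tris-HCl, 1 M NaCl, pH 7.5. Reaction started by adding furylacryloyl-Phe-Phe (50 µM).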

[3] = Inhibition of ACE
Outline: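 Somatic ACE (0.5 nM) with Mca-Ala-Ser-Asp-Lys-Dpa-OH substrate (15 µM). Otherwise as for ACE2: 45 min enzyme–inhibitor preincubation, 25 °C, 50 mM Hepes pH 6.8, 1 M NaCl, 10 µM ZnCl2. Continuous fluorescence read-out (ex 320, em 405 nm) of initial rates. Triplicates at five concentrations spanning 20–80% inhibition; Ki by the Horovitz–Levitzki method.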

Angiotensin-converting enzyme 2, sequence (Q9BYF1 whole entry): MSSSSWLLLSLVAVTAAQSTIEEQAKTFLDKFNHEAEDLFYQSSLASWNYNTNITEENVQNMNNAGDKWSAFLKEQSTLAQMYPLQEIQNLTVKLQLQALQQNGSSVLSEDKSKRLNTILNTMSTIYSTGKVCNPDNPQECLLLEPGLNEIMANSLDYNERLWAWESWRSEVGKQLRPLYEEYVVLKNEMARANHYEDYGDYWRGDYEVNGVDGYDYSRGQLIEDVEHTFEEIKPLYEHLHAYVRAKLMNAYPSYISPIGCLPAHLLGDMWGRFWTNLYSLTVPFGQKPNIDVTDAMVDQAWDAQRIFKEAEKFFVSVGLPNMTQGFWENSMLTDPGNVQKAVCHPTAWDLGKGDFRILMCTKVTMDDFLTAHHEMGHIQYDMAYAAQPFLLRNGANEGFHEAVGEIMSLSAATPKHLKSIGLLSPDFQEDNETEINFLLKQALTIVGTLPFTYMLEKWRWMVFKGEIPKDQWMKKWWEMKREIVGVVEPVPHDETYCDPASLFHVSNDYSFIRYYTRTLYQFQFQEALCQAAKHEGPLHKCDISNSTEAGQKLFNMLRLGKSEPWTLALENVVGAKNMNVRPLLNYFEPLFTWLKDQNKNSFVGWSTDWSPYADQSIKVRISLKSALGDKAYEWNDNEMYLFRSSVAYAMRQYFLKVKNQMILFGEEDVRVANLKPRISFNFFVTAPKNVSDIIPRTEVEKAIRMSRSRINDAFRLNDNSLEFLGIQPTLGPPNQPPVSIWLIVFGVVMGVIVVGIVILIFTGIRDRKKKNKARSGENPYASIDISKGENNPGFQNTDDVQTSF

Row | SMILES | Ki [1] [µM] | Ki [2] [µM] | Ki [3] [µM]
1 | O=C(N[C@H](Cc1ccccc1)P(=O)(O)C[C@@H](Cc1ccccc1)C(=O)O)OCc1ccccc1 | > 10 | – | –
2 | C[C@@H](NC(=O)OCc1ccccc1)P(=O)(O)C[C@@H](Cc1ccccc1)C(=O)O | > 10 | – | –
3 | O=C(O)[C@H](Cc1ccccc1)CP(=O)(O)[C@H]1CCCN1C(=O)OCc1ccccc1 | 0.3 | – | –
4 | O=C(O)[C@H](Cc1ccccc1)CP(=O)(O)[C@H]1CCCN1 | > 10 | – | –
5 | CC(C)C[C@@H](NC(=O)OCc1ccccc1)P(=O)(O)C[C@@H](Cc1ccccc1)C(=O)O | 8 | – | –
6 | C[C@@H](N)P(=O)(O)C[C@@H](Cc1ccccc1)C(=O)O | > 10 | – | –
7 | CC(=O)N[C@@H](Cc1c[nH]cn1)C(=O)N[C@H](CC(C)C)P(=O)(O)C[C@@H](Cc1ccccc1)C(=O)O | 0.8 | 0.175 | –
8 | CC(=O)N[C@@H](CC(C)C)C(=O)N[C@H](Cc1ccccc1)P(=O)(O)C[C@@H](Cc1ccccc1)C(=O)O | 0.92 | 0.0003 | –
9 | C[C@H](CP(=O)(O)[C@H]1CCCN1C(=O)OCc1ccccc1)C(=O)O | 3 | – | –
10 | CC(C)C[C@H](CP(=O)(O)[C@H]1CCCN1C(=O)OCc1ccccc1)C(=O)O | 0.3 | – | –
11 | CC(=O)N[C@@H](CCCCN)C(=O)N1CCC[C@@H]1P(=O)(O)C[C@@H](Cc1ccccc1)C(=O)O | 0.0065 | – | –
12 | CC(=O)N[C@@H](Cc1c[nH]cn1)C(=O)N1CCC[C@@H]1P(=O)(O)C[C@@H](Cc1ccccc1)C(=O)O (stereo in doubt) | 0.0007 | 0.06 | > 10
13 | CC(=O)N[C@@H](CC(C)C)C(=O)N1CCC[C@@H]1P(=O)(O)C[C@@H](Cc1ccccc1)C(=O)O (stereo in doubt; 28) | 0.00035 | – | –

More lines, now with the values ahead:

Row | Ki [1] [µM] | Ki [2] [µM] | Ki [3] [µM] | SMILES
14 | 0.0052 | – | – | CC(=O)N[C@@H](Cc1ccccc1)C(=O)N1CCC[C@@H]1P(=O)(O)C[C@@H](Cc1ccccc1)C(=O)O
15 | 0.00125 | 0.035 | > 10 | CC(=O)N[C@@H](CC(C)C)C(=O)N1CCC[C@@H]1P(=O)(O)CC(Cc1cc(-c2ccccc2)no1)C(=O)O (stereo partly specified)
16 | 0.007 | – | – | CC(=O)N[C@@H](CCC(=O)O)C(=O)N1CCC[C@@H]1P(=O)(O)C[C@@H](Cc1ccccc1)C(=O)O
17 | > 10 | – | – | CC(C)C[C@@H](N)P(=O)(O)C[C@@H](Cc1ccccc1)C(=O)O
18 | 0.22 | > 10 | – | CC(=O)N[C@@H](Cc1c[nH]cn1)C(=O)N[C@H](CC(C)C)P(=O)(O)CC(Cc1cc(-c2ccccc2)no1)C(=O)O (stereo partly specified)
19 | 0.0004 | 1.05 | > 10 | CC(=O)N[C@@H](Cc1c[nH]cn1)C(=O)N1CCC[C@@H]1P(=O)(O)CC(Cc1cc(-c2ccccc2)no1)C(=O)O (stereo partly specified)
20 | 0.0075 | – | – | CC(=O)N[C@@H](C)C(=O)N1CCC[C@@H]1P(=O)(O)C[C@@H](Cc1ccccc1)C(=O)O
21 | 0.0052 | – | – | CC(=O)N[C@@H](Cc1ccc(O)cc1)C(=O)N1CCC[C@@H]1P(=O)(O)C[C@@H](Cc1ccccc1)C(=O)O
22 | 0.0066 | – | – | CC(=O)N[C@H](C(=O)N1CCC[C@@H]1P(=O)(O)C[C@@H](Cc1ccccc1)C(=O)O)C(C)C
23 | > 10 | – | – | N[C@H](Cc1ccccc1)P(=O)(O)C[C@@H](Cc1ccccc1)C(=O)O
24 | 0.00013 | 0.0005 | > 10 | CC(=O)N[C@@H](CC(C)C)C(=O)N1CCC[C@@H]1P(=O)(O)C[C@@H](Cc1ccccc1)C(=O)O (stereo in doubt)
25 | 0.0021 | – | – | CC(=O)N[C@@H](Cc1c[nH]cn1)C(=O)N1CCC[C@@H]1P(=O)(O)C[C@@H](Cc1ccccc1)C(=O)O (stereo in doubt; 34)
